The subject of assay [1] is H9C2 cells. Briefly: Mitochondrial morphology analysis. Type of assay: cell-based, rat. The note with it: 10 μM, vs H/R alone. A digest of the protocol:
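H9C2 cells were pretreated 12 h with test compound (10 μM), then given 6 h hypoxia and 4 h reoxygenation in 10% FBS DMEM/F12. Cells were stained with MitoTracker and imaged by laser-scanning microscopy (60× oil). Mitochondria were scored as tubular, intermediate or fragmented. The value is the percentage of cells with intermediate or fragmented mitochondria, from 100 cells per experiment over four independent experiments (SEM).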

Assay [2] has as its system H9C2 cells. Briefly: mPTP opening. Type of assay: cell-based, rat. Particulars: 10 μM, 12 h pretreatment, H/R, compared with H/R alone, at least four independent experiments. In outline: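 H9C2 cells were pretreated 12 h with test compound (10 μM), then given 6 h hypoxia alone or H/R; an autophagy inducer (10 μM) served as comparator. Cells were loaded with calcein (2 μM) and CoCl2 (1 mM) in HBSS/Ca2+ for 15 min at 37 °C. Co2+ quenches cytosolic calcein, so retained mitochondrial calcein fluorescence indicates a closed mPTP.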

Structures are written as SMILES.

As to `CC1(C)CC(NC(=O)C[P+](c2ccccc2)(c2ccccc2)c2ccccc2)CC(C)(C)N1[O]` [Mito-Tempo], in the assay with H9C2 cells [1], the “fragmented mitochondrial appearance after H/R” value is “attenuated the fragmented mitochondrial appearance”. Regarding `CO[C@H]1C[C@@H]2CC[C@@H](C)[C@@](O)(O2)C(=O)C(=O)N2CCCC[C@H]2C(=O)O[C@H]([C@H](C)C[C@@H]2CC[C@@H](O)[C@H](OC)C2)CC(=O)[C@H](C)/C=C(\C)[C@@H](O)[C@@H](OC)C(=O)[C@H](C)C[C@H](C)/C=C/C=C/C=C/1C` [rapamycin], the “mitochondrial calcein fluorescence (mPTP opening)” value with H9C2 cells [2] is recorded as “considerably higher”.

The record behind these values is article PMC11425819 (ACS Omega, 2024).
